ChEMBL document CHEMBL1142671, “Chiral DNA gyrase inhibitors. 3. Probing the chiral preference of the active site of DNA gyrase. Synthesis of 10-fluoro-6-methyl-6,7-dihydro-9-piperazinyl- 2H-benzo[a]quinolizin-20-one-3-carboxylic acid analogues” (J Med Chem, 2005)
≈ marks a conversion by molar mass, not a printed value.

Tests used:
[1] = In vitro minimum inhibitory concentration against […] faecium ATCC 8043 was determined; format: functional
Outline: (§1)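 Two-fold agar dilution series; MIC taken as the average of triplicate runs. Tested against intact Gram-positive and Gram-negative bacteria.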

[2] = tested on: Escherichia coli; test: In vitro minimum inhibitory concentration against Escherichia coli Juhl was determined; format: functional; outline: as §1
[3] = tested on: Escherichia coli; test: In vitro minimum inhibitory concentration against Escherichia coli KNK 437 was determined; format: functional; outline: as §1
[4] = tested on: Micrococcus luteus; test: In vitro minimum inhibitory concentration against Micrococcus luteus 9341 was determined; format: functional; outline: as §1
[5] = tested on: Escherichia coli; test: In vitro minimum inhibitory concentration against Escherichia coli SS was determined; format: functional; outline: as §1
[6] = target: Nucleic Acid; test: In vitro inhibitory concentration against DNA gyrase from Micrococcus luteus […]; format: nucleic-acid assay
Outline: (§2)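 Purified DNA gyrase, isolated from Escherichia coli H560 or Micrococcus luteus; IC50 in µg/mL, averaged over triplicate runs.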

[7] = tested on: Pseudomonas aeruginosa; test: In vitro minimum inhibitory concentration against Pseudomonas aeruginosa was determined; format: functional; outline: as §1
[8] = target: DNA gyrase (Escherichia coli, UniProt P0AES4+P0AES6); test: In vitro inhibitory concentration against DNA gyrase from Escherichia coli H560; format: protein-complex assay; outline: as §2
[9] = tested on: Staphylococcus aureus; test: In vitro minimum inhibitory concentration against Staphylococcus aureus ATCC 6538P was determined; format: functional; outline: as §1
[10] = tested on: Escherichia coli; test: In vitro minimum inhibitory concentration against Escherichia coli H560 was determined; format: functional; outline: as §1

MIC [1]	MIC [2]	MIC [3]	MIC [4]	MIC [5]	IC50 [6]	IC50 [8]	MIC [10]	Compound	MIC [7]	MIC [9]
> 100 µg/mL	25 µg/mL (≈ 97.9 µM)	> 100 µg/mL	100 µg/mL (≈ 392 µM)	6.25 µg/mL (≈ 24.5 µM)	> 250 µg/mL	125 µM	50 µg/mL (≈ 196 µM)	C[C@@H]1Cc2ccccc2-c2cc(=O)c(C(=O)O)cn21	100 µg/mL (≈ 392 µM)	25 µg/mL (≈ 97.9 µM)
> 100 µg/mL	25 µg/mL (≈ 97.9 µM)	> 100 µg/mL	> 100 µg/mL	1.56 µg/mL (≈ 6.11 µM)	> 250 µg/mL	78.3 µM	25 µg/mL (≈ 97.9 µM)	C[C@H]1Cc2ccccc2-c2cc(=O)c(C(=O)O)cn21	50 µg/mL (≈ 196 µM)	50 µg/mL (≈ 196 µM)

Compound	MIC [1]	MIC [2]	MIC [3]	MIC [4]	MIC [5]	IC50 [6]	IC50 [8]	MIC [10]	MIC [7]	MIC [9]
O=C(O)c1cn(C2CC2)c2cc(N3CCNCC3)c(F)cc2c1=O [CIPROFLOXACIN]	0.78 µg/mL (≈ 2.35 µM)	–	–	1.56 µg/mL (≈ 4.71 µM)	0.005 µg/mL (≈ 0.0151 µM)	–	–	–	0.05 µg/mL (≈ 0.151 µM)	0.2 µg/mL (≈ 0.604 µM)
CC1Cc2cc(N3CCNCC3)c(F)cc2-c2cc(=O)c(C(=O)O)cn21 (stereo not given)	–	50 µg/mL (≈ 140 µM)	0.2 µg/mL (≈ 0.56 µM)	–	–	–	83.9 µM	–	50 µg/mL (≈ 140 µM)	25 µg/mL (≈ 70 µM)
